In ChEMBL document CHEMBL3272012, “5-(Tetradecyloxy)-2-furancarboxylic acid and related hypolipidemic fatty acid-like alkyloxyarylcarboxylic acids” (J Med Chem, 1977):

What was measured:
Rattus norvegicus [1] = assay: Increase in liver weight in Wistar rat at 351 umol/kg/day administered through diet for 4 days; type: ADME, organism-based; details: in vivo, po, 96 h
Rattus norvegicus [2] = assay: Hypolipidemic activity in Wistar rat assessed as reduction in plasma cholesterol level at 351 umol/kg/day administered through diet for 4 days; type: functional; details: 96 h
Outline: (§1)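 Young male Wistar rats, 170-190 g at start, in groups of six, given compound mixed into Purina Lab Chow ad libitum for 4 or 10 days as stated. Daily dose was calculated from food consumption and body weight. Plasma was taken by cardiac puncture at the end and cholesterol measured by automated procedure. Results are % reduction versus a concurrent untreated control group, with Student's t test.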

Rattus norvegicus [3] = assay: Hypolipidemic activity in Wistar rat assessed as reduction in plasma triglyceride level at 351 umol/kg/day administered through diet for 4 days; type: functional; details: 96 h
Outline: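 Young male Wistar rats, 170-190 g at start, six per group, given compound mixed into Purina Lab Chow, fed ad libitum for 4 or 10 days. Daily dose calculated from food consumption and body weight. Rats bled by cardiac puncture at end of treatment. Plasma triglycerides determined by automated procedure. Expressed as percent reduction versus a concurrent untreated control group, Student's t test.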

Rattus norvegicus [4] = assay: Increase in cholesterol level in Wistar rat liver at 351 umol/kg/day administered through diet for 4 days; type: ADME, organism-based; details: in vivo, po, 96 h
Rattus norvegicus [5] = assay: Increase in cholesterol level in Wistar rat liver at 540 umol/kg/day administered through diet for 4 days; type: ADME, organism-based; details: in vivo, po, 96 h
Rattus norvegicus [6] = assay: Hypolipidemic activity in Wistar rat assessed as reduction in plasma triglyceride level at 540 umol/kg/day administered through diet for 4 days; type: functional; details: 96 h
Rattus norvegicus [7] = assay: Increase in liver weight in Wistar rat at 540 umol/kg/day administered through diet for 4 days; type: ADME, organism-based; details: in vivo, po, 96 h
Rattus norvegicus [8] = assay: Hypolipidemic activity in Wistar rat assessed as reduction in plasma cholesterol level at 540 umol/kg/day administered through diet for 4 days; type: functional; details: 96 h
Outline: (§2)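 Young male Wistar rats, 170-190 g initial weight, groups of six, given compound mixed thoroughly into Purina Lab Chow ad libitum for 4 or 10 days as stated. Daily dose calculated from food consumption and body weight. Bled by cardiac puncture at end of treatment; plasma cholesterol measured by automated procedure. Expressed as percent reduction versus simultaneous untreated control group; Student's t test.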

Rattus norvegicus [9] = assay: Increase in liver weight in Wistar rat at 385 umol/kg/day administered through diet for 10 days; type: ADME, organism-based; details: in vivo, po, 240 h
Rattus norvegicus [10] = assay: Hypolipidemic activity in Wistar rat assessed as reduction in plasma cholesterol level at 385 umol/kg/day administered through diet for 10 days; type: functional; details: 240 h; outline: as §1
Rattus norvegicus [11] = assay: Hypolipidemic activity in Wistar rat assessed as reduction in plasma cholesterol level at 204 umol/kg/day administered through diet for 10 days; type: functional; details: 240 h; outline: as §1
Rattus norvegicus [12] = assay: Increase in liver weight in Wistar rat at 398 umol/kg/day administered through diet for 10 days; type: ADME, organism-based; details: in vivo, po, 240 h
Rattus norvegicus [13] = assay: Hypolipidemic activity in Wistar rat assessed as reduction in plasma triglyceride level at 398 umol/kg/day administered through diet for 10 days; type: functional; details: 240 h
Outline: (§3)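 Young male Wistar rats (170-190 g initial weight), groups of six, fed test compound mixed into Purina Lab Chow ad libitum; daily dose calculated from food consumption and body weight. Bled by cardiac puncture at end of treatment; plasma triglycerides measured by automated procedure. Results given as percent reduction versus a simultaneous untreated control group, with significance by Student's t test.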

Rattus norvegicus [14] = assay: Hypolipidemic activity in Wistar rat assessed as reduction in plasma triglyceride level at 385 umol/kg/day administered through diet for 10 days; type: functional; details: 240 h; outline: as §3
Rattus norvegicus [15] = assay: Increase in cholesterol level in Wistar rat liver at 398 umol/kg/day administered through diet for 10 days; type: ADME, organism-based; details: in vivo, po, 240 h
Rattus norvegicus [16] = assay: Increase in cholesterol level in Wistar rat liver at 385 umol/kg/day administered through diet for 10 days; type: ADME, organism-based; details: in vivo, po, 240 h
Rattus norvegicus [17] = assay: Hypolipidemic activity in Wistar rat assessed as reduction in plasma cholesterol level at 398 umol/kg/day administered through diet for 10 days; type: functional; details: 240 h; outline: as §1
Rattus norvegicus [18] = assay: Increase in liver weight in Wistar rat at 204 umol/kg/day administered through diet for 10 days; type: ADME, organism-based; details: in vivo, po, 240 h
Rattus norvegicus [19] = assay: Increase in cholesterol level in Wistar rat liver at 204 umol/kg/day administered through diet for 10 days; type: ADME, organism-based; details: in vivo, po, 240 h
Rattus norvegicus [20] = assay: Hypolipidemic activity in Wistar rat assessed as reduction in plasma triglyceride level at 204 umol/kg/day administered through diet for 10 days; type: functional; details: 240 h
Outline: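 Young male Wistar rats, 170-190 g initial weight, six per group, fed drug mixed thoroughly into Purina Lab Chow ad libitum for the stated days; daily dose calculated from food consumption and body weight. Bled by cardiac puncture at end; plasma cholesterol and triglycerides by automated procedures, expressed as percent reduction versus simultaneous untreated controls; Student's t test.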

Rattus norvegicus [21] = assay: Hypolipidemic activity in Wistar rat assessed as reduction in plasma triglyceride level at 422 umol/kg/day administered through diet for 4 days; type: functional; details: 96 h
Rattus norvegicus [22] = assay: Hypolipidemic activity in Wistar rat assessed as reduction in plasma cholesterol level at 422 umol/kg/day administered through diet for 4 days; type: functional; details: 96 h; outline: as §2
Rattus norvegicus [23] = assay: Increase in cholesterol level in Wistar rat liver at 422 umol/kg/day administered through diet for 4 days; type: ADME, organism-based; details: in vivo, po, 96 h
Rattus norvegicus [24] = assay: Increase in liver weight in Wistar rat at 422 umol/kg/day administered through diet for 4 days; type: ADME, organism-based; details: in vivo, po, 96 h
Rattus norvegicus [25] = assay: Hypolipidemic activity in Wistar rat assessed as reduction in plasma cholesterol level at 441 umol/kg/day administered through diet for 4 days; type: functional; details: 96 h; outline: as §2
Rattus norvegicus [26] = assay: Increase in cholesterol level in Wistar rat liver at 441 umol/kg/day administered through diet for 4 days; type: ADME, organism-based; details: in vivo, po, 96 h
Rattus norvegicus [27] = assay: Increase in liver weight in Wistar rat at 441 umol/kg/day administered through diet for 4 days; type: ADME, organism-based; details: in vivo, po, 96 h
Rattus norvegicus [28] = assay: Hypolipidemic activity in Wistar rat assessed as reduction in plasma triglyceride level at 441 umol/kg/day administered through diet for 4 days; type: functional; details: 96 h
Rattus norvegicus [29] = assay: Hypolipidemic activity in Wistar rat assessed as reduction in plasma cholesterol level at 533 umol/kg/day administered through diet for 4 days; type: functional; details: 96 h; outline: as §2
Rattus norvegicus [30] = assay: Hypolipidemic activity in Wistar rat assessed as reduction in plasma triglyceride level at 533 umol/kg/day administered through diet for 4 days; type: functional; details: 96 h
Rattus norvegicus [31] = assay: Increase in liver weight in Wistar rat at 533 umol/kg/day administered through diet for 4 days; type: ADME, organism-based; details: in vivo, po, 96 h
Rattus norvegicus [32] = assay: Increase in cholesterol level in Wistar rat liver at 533 umol/kg/day administered through diet for 4 days; type: ADME, organism-based; details: in vivo, po, 96 h

With CCCCCCCC/C=C/CCCCCCCCOc1ccc(C(=O)O)o1 the Activity (Rattus norvegicus [1]) was 0%, the inhibition in vivo at 351 µmol/kg (Rattus norvegicus [2]) was 4% and the inhibition in vivo at 351 µmol/kg (Rattus norvegicus [3]) was 26%. It also gave an Activity (Rattus norvegicus [4]) of 11%.
In the case of CCCCCCCCCCOc1ccc(C(=O)O)o1, the Activity (Rattus norvegicus [5]) is reported as 17%, the inhibition in vivo at 540 µmol/kg (Rattus norvegicus [6]) is reported as 46% and the Activity (Rattus norvegicus [7]) is reported as 1%. The inhibition in vivo at 540 µmol/kg (Rattus norvegicus [8]) was 5%.
With CCCCCCCCCCCCCCCCOc1ccc(C(=O)OC)cc1 the Activity (Rattus norvegicus [9]) was 5%, the inhibition in vivo at 385 µmol/kg (Rattus norvegicus [10]) was 20% and the inhibition in vivo at 204 µmol/kg (Rattus norvegicus [11]) was 0%. The Activity (Rattus norvegicus [12]) was 12%, the inhibition in vivo at 398 µmol/kg (Rattus norvegicus [13]) was 40% and the inhibition in vivo at 385 µmol/kg (Rattus norvegicus [14]) was 63%. The Activity (Rattus norvegicus [15]) was 2%, the Activity (Rattus norvegicus [16]) was 1% and the inhibition in vivo at 398 µmol/kg (Rattus norvegicus [17]) was 14%. For the same molecule, the Activity (Rattus norvegicus [18]) was 10%, the Activity (Rattus norvegicus [19]) was 0% and the inhibition in vivo at 204 µmol/kg (Rattus norvegicus [20]) was 23%.
With CCCCCCCCCCCCCCCCOc1ccc(C(=O)OCC)cc1 the inhibition in vivo at 422 µmol/kg (Rattus norvegicus [21]) was 29%, the inhibition in vivo at 422 µmol/kg (Rattus norvegicus [22]) was 8% and the Activity (Rattus norvegicus [23]) was 9%. It also gave an Activity (Rattus norvegicus [24]) of 11%.
In the case of CCCCCCCCCCCCCCOc1ccc(C(=O)O)s1, the inhibition in vivo at 441 µmol/kg (Rattus norvegicus [25]) is reported as 54%, the Activity (Rattus norvegicus [26]) is reported as 1% and the Activity (Rattus norvegicus [27]) is reported as 4%. For the same molecule, the inhibition in vivo at 441 µmol/kg (Rattus norvegicus [28]) was 83%.
Work on CCCCCCCCCCCCOc1ccc(C(=O)O)o1 yielded an inhibition in vivo at 533 µmol/kg (Rattus norvegicus [29]) of 38%, an inhibition in vivo at 533 µmol/kg (Rattus norvegicus [30]) of 79% and an Activity (Rattus norvegicus [31]) of 22%. The Activity (Rattus norvegicus [32]) was 0%.
